Assay outcomes deposited in PubChem BioAssay by several laboratories.
Sampled rows, rich in hits. Any-hit rate of the full collection: about 1.6%.
Apaf1 inhib: inhibitors of human Apaf-1 apoptosome | reconstituted apoptosome caspase-3 activity, DEVD-Rh110 fluorescence | inhibition, % at 20 µM | 0.71% of 330,000 active | AID 489030 | O14727; active = inhibition of at least 40% at 20 µM;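 note: plate controls were DMSO wells for no effect and DEVD-CHO caspase inhibitor wells for full effect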
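Assay system – apoptosome proteins · Medium – Hepes buffer, pH 7.5 · Also added – cytochrome c with DEVD-Rh110 · Timing – 30 min compound preincubation, 50 min activation, room temperature · Detection – Rh110 fluorescence, excitation 480 nm, emission 540 nm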
PAD4 inh: inhibitors of human PAD4 | Q9UM07 | recombinant PAD4, RCA probe fluorescence polarization | inhibition, % at 6.36 µM | 0.41% of 330,000 active;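 active = percent inhibition above a cutoff equal to the mean of all tested compounds plus 3 SD, cut at about 15% in these data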;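 note: 0% = PAD4 with RCA probe and DMSO and 100% = probe without PAD4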
JMJD2C inh: human JMJD2C demethylase inhibition; Q9H3R0; GST-JMJD2C(1-420) H3K9me3 demethylation, DELFIA europium; inhibition, % at 2.35 µM; 0.069% of 330,000 active;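 active = more than half of a compound's replicate wells show inhibition beyond 50%, single wells judged on their own value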;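 note: signal counts dimethyl H3K9 product captured on neutravidin plate; 0% = median of DMSO wells and 100% = 0.3 times that DMSO median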
Target sequence (Q9H3R0 1-420 limits assumed): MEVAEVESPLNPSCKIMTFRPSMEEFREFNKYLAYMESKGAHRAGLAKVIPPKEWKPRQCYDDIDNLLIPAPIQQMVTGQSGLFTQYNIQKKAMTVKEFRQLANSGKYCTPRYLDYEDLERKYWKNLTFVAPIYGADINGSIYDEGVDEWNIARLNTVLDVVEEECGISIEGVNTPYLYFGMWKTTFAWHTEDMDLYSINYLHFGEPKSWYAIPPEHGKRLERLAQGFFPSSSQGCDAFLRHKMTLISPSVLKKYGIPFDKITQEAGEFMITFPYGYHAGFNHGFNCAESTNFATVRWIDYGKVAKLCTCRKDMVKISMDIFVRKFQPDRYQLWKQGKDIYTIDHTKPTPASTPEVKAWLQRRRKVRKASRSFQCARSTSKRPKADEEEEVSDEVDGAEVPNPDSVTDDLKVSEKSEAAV
UBC9 SUMO inh: inhibitors of human SUMOylation (UBC9). P63279. HTRF SUMOylation assay, SAE1/SAE2 + UBC9, in vitro. inhibition, % at 35 µM. 0.36% of 290,000 active. AID 2006; in the data active = inhibition above about 50%, passing the limit was not always enough
TDP2 absorb: blocks human TDP2 phosphodiesterase activity. recombinant TDP2, T5PNP hydrolysis, p-nitrophenol absorbance 415 nm. inhibition, % at 12.8 µM. 0.34% of 370,000 active. AID 720702;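 active = inhibition above the mean of all tested compounds plus 3 SD, set per campaign, cut at about 25% in these data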;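 note: 0% = DMSO with enzyme and 100% = buffer with substrate but no TDP2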
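Incubation: 2 h at 37 °C; Test system: recombinant human TDP2; Quantity: enzyme 120 nM; Read-out basis: percent inhibition; Medium: 50 mM Tris-HCl pH 7.5 with Mg2+, KCl, DTT, BSA; Repeats: single replicate; Compound: 12.8 µM single point, 1% DMSO; Signal: epi absorbance; Reagent: 5 mM T5PNP chromogenic substrate; Benchmarks: no-enzyme high, DMSO-plus-enzyme low.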
GSTO1 counter: GSTO1 inhibition, counter-screen for RBBP9 inhibitors. P78417. recombinant GSTO1, activity-based probe fluorescence polarization. inhibition, % at 5.96 µM. 1.1% of 300,000 active;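 active = inhibition above the campaign mean inhibition plus 3 SD, cut at about 35% in these data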;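 note: 0% = GSTO1-1 with DMSO and 100% = wells lacking GSTO1-1 enzyme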
Target sequence (P78417 whole entry, looked up): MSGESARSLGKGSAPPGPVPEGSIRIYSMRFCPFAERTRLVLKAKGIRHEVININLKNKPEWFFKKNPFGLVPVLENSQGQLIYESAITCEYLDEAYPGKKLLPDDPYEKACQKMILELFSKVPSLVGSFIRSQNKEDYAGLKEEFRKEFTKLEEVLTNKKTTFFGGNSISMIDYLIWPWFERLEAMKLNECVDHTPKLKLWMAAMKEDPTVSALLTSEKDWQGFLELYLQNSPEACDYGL
Apaf-1 inh conf2: Apaf-1 inhibition, single-dose confirmed; shares compounds with Apaf1 inhib; reconstituted apoptosome, caspase-3 DEVD-Rh110 fluorescence; inhibition, % at 20 µM; 25% of 1,800 active;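 active = mean inhibition of at least 40% at 20 µM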;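 note: plate controls were DMSO wells for no effect and DEVD-CHO caspase inhibitor control wells for full effect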
Rh110 quench: Rh110 signal interference in Apaf-1 inhibitor counter-screen; shares compounds with Apaf1 inhib; Rh110 fluorescence interference, quenched caspase reaction; activation (fluorescence interference), % at 20 µM; 1,800 tested, under 10 active;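 active = signal rise of 40% or more at 20 µM, treated as a fluorescence artifact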
Apaf1 inh interf: Apaf-1 inhibitor counter-screen fluorescence artifact. fluorescence interference counterscreen, Apaf-1 assay format. 460 tested, under 10 active. AID 588538. shares compounds with Apaf1 inhib. IC50, µM; call rule not given here
Active calls of the source: *; ? = inconclusive; . = no result given; ! = not active in a repeat.

SMILES | Apaf1 inhib | PAD4 inh | JMJD2C inh | UBC9 SUMO inh | TDP2 absorb | GSTO1 counter | Apaf-1 inh conf2 | Rh110 quench | others
CSc1ccc2c(c1)C(N1CCN(C)CC1)Cc1ccccc1S2 (stereo not drawn) | 48*! | -7 | -13 | 7 | -2 | 2 | 21 | 17
CC1CN(C(=O)c2cccc(S(=O)(=O)NCc3ccccc3)c2)CC(C)O1 (stereo not drawn) | 54* | -3 | 0 | . | -3 | . | 35 | 3
Cc1cc(C)c2nc(N(CCCN(C)C)C(=O)c3ccc4c(c3)CCCC4)sc2c1 | 42* | -7 | ? | . | -12 | 0 | 21 | 12
CCN1/C(=C/c2ccc3cc(C)ccc3[n+]2CC)Sc2ccc3sccc3c21 | 62* | -91 | -4 | . | . | -108 | 60* | -9 | Apaf1 inh interf=>100
COCCN(Cc1ccccc1)C(=O)c1cccc(S(=O)(=O)N2CCN(c3ccccc3)CC2)c1 | 43* | 3 | -3 | . | 0 | -8 | 42* | 6 | Apaf1 inh interf=>100
C#CCCN([C@@H](CC(C)C)C(=O)OC)S(=O)(=O)c1ccccc1Br | . | . | . | . | 1 | . | . | .
CCN(CC(=O)Nc1ccccc1OC)C(=O)c1ccccc1Sc1ccccc1C#N | 58* | 1 | -2 | . | 3 | . | 42* | 9 | Apaf1 inh interf=>100
Cc1[nH]c2ccccc2c1/C=N/Nc1nc2ccccc2[nH]1 | 40 | -6 | ? | -20 | -1 | -22 | 18 | 9
O=C(CSc1nnc(-c2cccnc2)n1Cc1ccco1)Nc1cc(Cl)ccc1F | . | . | . | . | 3 | . | . | .
CCCCOc1cc(NCc2ccccc2)c2ncn(C(C)C)c2c1 | 61* | -11 | . | . | 12 | . | 47* | 14 | Apaf1 inh interf=>100
CCOC(=O)[C@@]12CCC3=C1N(CCC3)C(=O)[C@H](CC(=O)N1CCN(C(=O)C3CC3)CC1)C2 | . | . | . | . | -5 | . | . | .
Cc1ccc(-c2cc(C(=O)NCCCN3CCOCC3)c3ccc(Cl)c(C)c3n2)cc1 | 55* | 0 | -2 | -10 | 2 | 3 | 24 | 11
O=C(O)CCCC(=O)N1CC(=O)Nc2ccccc21 | -10 | -1 | 14 | 14 | 0 | 7 | . | .
C[C@@H]1CN([C@@H](C)CO)C(=O)c2cc(NC(=O)Nc3ccc(F)cc3)ccc2O[C@@H]1CN(C)Cc1ccc(Oc2ccccc2)cc1 | 42* | 3 | 13 | . | 0 | . | 11 | 10
CCCCCCSc1cc(-c2nc3cc(C)ccn3c2NC2CCCCC2)ccc1OC | 21 | -6 | 0 | . | 0 | 1 | . | .
CCCCCCOC(=O)C(C#N)c1nc2ccccc2nc1N1CCN(CC)CC1 (stereo not drawn) | 42* | -4 | -15 | -17 | 5 | 4 | 28 | 10
COCCN(Cc1ccccc1)C(=O)C1CCN(S(=O)(=O)c2ccc3c(c2)OCCO3)CC1 | 49* | 1 | -5 | . | 2 | . | 33 | 12
CCCc1nc(SCC(=O)Nc2nnc(CC)s2)c2c(C)c(C)sc2n1 | 1 | -1 | 13 | -6 | 11 | 31 | . | .
COc1cccc(N2CCN(CC(=O)NCc3cccc(OC)c3OC)CC2)c1 | . | . | . | . | -1 | . | . | .
CCN(Cc1ccccc1)S(=O)(=O)c1ccc(C(=O)N(CCCN(C)C)c2nc3cc4c(cc3s2)OCCO4)cc1 | 41* | 1 | -2 | . | -19 | 3 | 20 | 5
CCCN1C=CC(=C/C=C(\C#N)C(=O)OCC)C=C1 | 5 | -1 | -7 | 7 | . | 7 | . | .
O=S1(=O)c2ccc(Br)cc2OC[C@@H](Cc2ccccc2)N1Cc1cn(CC2CCCCC2)nn1 | . | . | . | . | -15 | . | . | .
Cc1cc2nn(-c3ccc(Cl)cc3)nc2cc1N | 49* | -3 | -1 | 21 | -19 | 12 | 22 | 3
CCN(C(=O)CSc1nnc(-c2ccccc2)n1C)C1CCS(=O)(=O)C1 (stereo not drawn) | -15 | 0 | 73 | -1 | 6 | 3 | . | .
COC(=O)[C@]1(C#N)CC(=O)N(c2ccccc2)[C@@H]1c1ccccc1 | . | . | . | . | -2 | . | . | .
SMILES | Apaf1 inhib | PAD4 inh | JMJD2C inh | UBC9 SUMO inh | TDP2 absorb | GSTO1 counter | Apaf-1 inh conf2 | Rh110 quench | others
CC(C)c1ccc(/C=N/Nc2cc(N3CCOCC3)nc(N3CCOCC3)n2)cc1 | 62* | 0 | 2 | -9 | -16 | 0 | 46* | 11 | Apaf1 inh interf=>100
CCn1c2ccccc2c2cc(NC(=O)COC(=O)c3cc(F)cc(F)c3)ccc21 | . | . | . | . | -4 | . | . | .
CC[C@]12c3[nH]c4ccc(Cl)cc4c3CCN1C(=O)[C@@H](CC(=O)NCC13CC4CC(CC(C4)C1)C3)C[C@@H]2C(=O)N1CCN(C(=O)c2ccco2)CC1 | 44* | 0 | . | . | -3 | . | 18 | 7
CCC[C@@H](CN1CCC[C@H]1CN1C(N)=NC[C@H]1C(C)C)N1C[C@@H]([C@H](C)CC)N(CCCC2CCCC2)C1=N | 37 | -5 | . | . | 2 | . | . | .
CCN(Cc1ccccc1)S(=O)(=O)c1ccc(C(=O)N(CCCN(C)C)c2nc3cc(OC)ccc3s2)cc1 | 40* | -1 | 58 | . | -2 | 16 | 15 | 12
CN1/C(=N\O)c2cccc3cccc1c23 | 86* | -16 | 10 | 36 | 3 | 13 | 20 | 0
Cc1ccc(S(=O)(=O)Nc2cccc3cccnc23)cc1 | 11 | -2 | 5 | -86 | 4 | 17 | . | .
C=CCN(CC#CCN(C)C(=O)c1cccn1C(=O)OC(C)(C)C)Cc1ccc(OC)cc1OC | . | . | . | . | -10 | . | . | .
CCC(C)Sc1ccc(-c2nc3cnccn3c2NC2CCCCC2)cc1 (stereo not drawn) | 45* | -4 | -3 | . | -2 | -3 | 32 | 19
O=C(NCc1ccc2c(c1)OCO2)c1ccc(CS(=O)Cc2ccc(Cl)cc2)o1 (stereo not drawn) | 9 | -5 | -4 | -4 | -11 | 5 | . | .
Cc1[nH][nH]c(=O)c1C(c1ccc(-c2ccc(Cl)c(Cl)c2)o1)c1c(C)[nH][nH]c1=O | 79* | 1 | 14 | 52 | 64* | 35* | 30 | 0
CC(C)N(Cc1cn(Cc2ccccc2)nn1)S(=O)(=O)c1ccc(F)cc1Br | . | . | . | . | -6 | . | . | .
Cc1cccc(NC(=O)c2sc3nc4c(c(-c5cccs5)c3c2N)CN(C)CC4)c1 | 50* | -5 | -1 | 24 | 20 | 6 | 24 | 13
O=C(CCCn1c(=O)c2sccc2n(CC(=O)NCc2ccco2)c1=O)NCc1ccco1 | -28 | 1 | -11 | 4 | 8 | 9 | . | .
O=C(Nc1cccc(Cl)c1)O[C@@H]1CC[C@@]23CCCN2C(=O)CCC[C@H]3C1 | . | . | . | . | 1 | . | . | .
COC(=O)C1CN(Cc2ccccc2)CCS(=O)(=O)N1Cc1cn(Cc2ccc(C)cc2)nn1 (stereo not drawn) | . | . | . | . | 10 | . | . | .
Cc1ccc2c(c1)C(=O)C(=O)N2Cc1ccc(Cl)cc1 | 40* | 5 | -1 | . | -5 | . | 24 | 7
Cc1ccc(Cn2nnc3c2-c2ccccc2S(=O)(=O)N(C(C)(C)C)C3)cc1 | . | . | . | . | -2 | . | . | .
Cc1ccc(C)c(NC(=O)CN(C)C(=O)c2cccc(S(=O)(=O)N3CCN(Cc4ccccc4)CC3)c2)c1 | 41* | -7 | -1 | 2 | 5 | -1 | 37 | 0
COC(=O)N1CCC[C@H]1c1cccc2[nH]cc(C)c12 | . | . | . | . | 1 | . | . | .
Cc1ccc(OCC(=O)N/N=C\c2c(C)n(C)c3ccccc23)c([N+](=O)[O-])c1 | 42* | -4 | 0 | -6 | . | -5 | 12 | 6
